Most compounds without a hit are left out; they make up all but 3.5% or so of the library.
MrgX1 allo act – human MrgX1 positive allosteric modulation, primary screen; 310,000 compounds, 0.63% hits; B-score at 10 µM; MrgX1-HEK293, Fluo-4 calcium flux, FDSS; hits give high values; AID 588675; Q96LB2;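 active means plate-corrected calcium response at least 3 library SD above typical, normal starting fluorescence, not activating the receptor alone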;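 further: compound read alongside a low EC10 to EC30 dose of BAM8-22 agonist; peak minus trough fluorescence over baseline measured at the second addition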
Target sequence (Q96LB2 whole entry, looked up): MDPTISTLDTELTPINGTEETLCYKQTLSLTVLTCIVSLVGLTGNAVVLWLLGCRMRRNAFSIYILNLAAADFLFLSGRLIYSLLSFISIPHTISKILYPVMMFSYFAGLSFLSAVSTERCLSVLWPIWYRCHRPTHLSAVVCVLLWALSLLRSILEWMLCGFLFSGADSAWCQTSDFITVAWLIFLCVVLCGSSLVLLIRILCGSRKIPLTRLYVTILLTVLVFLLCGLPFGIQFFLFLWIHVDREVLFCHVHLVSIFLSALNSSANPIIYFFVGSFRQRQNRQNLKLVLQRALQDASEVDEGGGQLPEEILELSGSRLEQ
RGS4 pot – potentiators or activators of RGS4 | HEK293 M3R/inducible RGS4, carbachol calcium flux Fluo4; hits give low values | B-score at 10 µM | 310,000 compounds, 0.92% hits | AID 463111;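 active means B-score of the integrated calcium signal more than 4 SD below the library mean, with starting fluorescence not abnormally high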;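 further: negative B-score means reduced calcium response which marks RGS4 activation or potentiation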
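Reagent: ECmax carbachol challenge; Test system: M3R-expressing HEK293 line, RGS4 induced by doxycycline; Schedule: overnight RGS4 induction, 30 min dye load 37 °C, 20 min compound RT; Detection: calcium dye Fluo4 fluorescence; Read-out: Agonist-evoked peak-minus-minimum fluorescence over baseline, integrated ratio, B score.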
MrgX1 ag – activates human MrgX1 receptor signaling | Q96LB2 | MrgX1-HEK293 cells, Fluo-4 calcium fluorescence, agonist mode; hits give high values | B-score at 10 µM | 310,000 compounds, 0.44% hits;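 active means calcium response B-score plate-corrected fluorescence ratio at least 3 library SD, with starting fluorescence B-score inside 5 SD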
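times = overnight plating, then 30 min 37 °C plus 30 min room-temperature dye loading | assay system = stable human MrgX1 HEK293 cell line | input = fifteen thousand cells per well | signal = kinetic calcium dye fluorescence, Fluo-4 NW | dosing = compound delivered in addition one of three | read-out = B-scored fluorescence response ratio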
MrgX1 antagonist – blocks BAM8-22 activation of human MrgX1 receptor. B-score at 10 µM. AID 588676. MRGX1-HEK293 calcium flux, Fluo-4, BAM8-22 antagonism; hits give low values. 310,000 compounds, 1.3% hits;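 active means calcium-response B-score plate-corrected more than 3 library SD below zero, starting fluorescence within 5 deviations, no agonist response on first addition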;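 further: peak minus trough fluorescence over baseline after final BAM8-22 challenge near maximal dose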
RGS4 block – human RGS4 inhibition; HEK293 M3R/RGS4 inducible, Fluo-4 calcium flux; hits give high values; triggered by carbachol at its EC20; B-score at 10 µM; 310,000 compounds, 0.45% hits; P49798;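 active means B-score, a plate-corrected calcium signal, over three deviations above library mean, with baseline fluorescence within five deviations of library mean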;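 further: RGS4 expression induced by doxycycline in cells with stable M3 receptor; B-score is computed from the integrated fluorescence ratio over baseline after carbachol; higher B-score means a larger calcium signal and so more RGS4 inhibition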
Target sequence (P49798 whole entry, looked up): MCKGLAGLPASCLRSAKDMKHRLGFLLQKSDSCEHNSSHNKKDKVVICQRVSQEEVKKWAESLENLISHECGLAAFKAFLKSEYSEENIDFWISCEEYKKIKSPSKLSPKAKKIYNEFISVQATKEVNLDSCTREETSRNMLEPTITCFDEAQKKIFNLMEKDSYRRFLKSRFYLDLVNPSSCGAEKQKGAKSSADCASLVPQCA
MrgX1 ant reconf – confirmation of human MrgX1 receptor antagonists; shares compounds with MrgX1 antagonist; MrgX1-HEK293, BAM8-22 calcium flux, Fluo-4; hits give low values; remaining BAM8-22 calcium response % of control (hits give low values), % at 10 µM; 2,300 compounds, 19% hits; AID 602420;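 active means remaining agonist calcium response no higher than 100% minus 3 SD of agonist-only control wells, with starting fluorescence near control levels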;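 further: agonist BAM8-22 given at a near maximal EC90 to ECmax level; peak minus minimum fluorescence divided by baseline after agonist addition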
HEK293 Ca flux – activity in parental HEK293 cells lacking MrgX1 | AID 624111 | fluorescence ratio F(max-min)/F0 at 10 µM | shares compounds with MrgX1 antagonist | 4,000 compounds, 2% hits | Fluo-4 calcium fluorescence, FDSS;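 active means duplicate-averaged calcium fluorescence ratio at least three times the standard deviation of buffer wells, a nonspecific response in parental cells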
HEK293 Ca counter – counter-screen for MrgX1 allosteric activators: effect in parental HEK293 cells; parental HEK293 calcium flux, Fluo-4 fluorescence ratio; hits give high values; 4,000 compounds, 0.4% hits; fluorescence ratio F(max-min)/F0 at 10 µM; shares compounds with MrgX1 antagonist; AID 624114;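 active means calcium fluorescence ratio, averaged over duplicates, at least 3 SD of the buffer-well ratio, meaning a nonspecific response in receptor-free cells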;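 further: untransfected parental HEK293 lacking MrgX1 used as counterscreen for MrgX1 allosteric activators; fluorescence change taken during the second addition on a kinetic imager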
HEK293 Ca cntr2 – counter-screen for MrgX1 activators: effect in parental HEK293 cells | shares compounds with MrgX1 antagonist | AID 624115 | Fluo-4 calcium fluorescence (FDSS); hits give high values | 4,000 compounds, 8.7% hits | fluorescence ratio F(max-min)/F0 at 10 µM;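 active means calcium fluorescence ratio at least three times the spread of buffer wells, meaning a non-specific response in parental cells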
Active calls of the source: *; i = inactive; . = not tested or not shown.

SMILES	MrgX1 allo act	RGS4 pot	MrgX1 ag	MrgX1 antagonist	RGS4 block	MrgX1 ant reconf	HEK293 Ca flux	HEK293 Ca counter	HEK293 Ca cntr2
Cc1ccc(Cl)cc1N1CCN(C(=O)c2cc3c(=O)[nH]c4ccccc4c3n2C)CC1	i	i	i	-14*	i	36%*	i	i	i
S=C(NCc1cccnc1)Nc1cc(Cl)cc(Cl)c1	i	i	i	-5.1*	i	72%*	i	i	58*
CSCC[C@H](NC(=O)[C@@H]1Cc2ccccc2CN1)C(=O)NC(C)c1ccccc1 (stereo not given in full)	i	i	i	i	i	.	.	.	.
Cc1ccc2[nH]c3c(c2c1)CCc1cn[nH]c1-3	i	i	i	-4.9*	i	i	i	i	i
C#CCOCCOCCOCCNc1nc(N2CCN(C(=O)CCCCCCCCCCNC(=O)[C@H]([C@@H](C)CC)n3cc(CCCCCN)nn3)CC2)nc(N2CCN(C(=O)CCCCCCCCCCNC(=O)[C@@H]([C@H](C)O)n3cc(C)nn3)CC2)n1	i	.	i	i	.	.	.	.	.
O=C(O)CN1C(=O)/C(=C/C=C/c2ccccc2)SC1=S	i	i	i	i	i	.	.	.	.
O=C(O)c1ccc(NC2=C(Cl)C(=O)c3ccccc3C2=O)cc1	i	-7.3*	i	-18*	i	14%*	i	i	i
CCC(=O)Nc1nnc(-c2cccs2)s1	i	i	i	-5.1*	i	i	i	i	i
CCOC(=O)N1CCN(C(=O)COC(=O)c2ccc(S(=O)(=O)N(CC)CC)cc2)CC1	i	i	i	i	i	.	.	.	.
Cc1ccc(-n2nc3c(SCCN4CCOCC4)nnc(C)c3c2C)cc1	i	i	i	i	i	.	.	.	.
Cc1ccc(NC(=O)c2oc3ccc(S(=O)(=O)N4CCOCC4)cc3c2C)c(C)c1	i	i	i	i	i	.	.	.	.
CC(C)C(NC(=O)c1c(F)cccc1F)C(=O)N1CCN(c2ccccc2F)CC1 (stereo not given)	i	i	i	i	i	.	.	.	.
CCOc1ccc(N2CC(NS(=O)(=O)c3cccnc3)CC2=O)cc1 (stereo not given)	i	i	i	i	i	.	.	.	.
O=C(C1CCC(=O)N(C2CC2)C1)N(CCO)Cc1ccccc1 (stereo not given)	i	i	i	i	i	.	.	.	.
Cc1ccc(S(=O)(=O)N2CCN(C(=O)CN3C(=O)c4ccc([N+](=O)[O-])cc4C3=O)CC2)c(C)c1	i	i	i	i	i	.	.	.	.
Cc1cccc(C(=O)NC(=S)NCc2ccccc2)c1	i	i	i	i	i	.	.	.	.
COc1ccc(CCC(=O)Nc2ccc(Cl)c(S(=O)(=O)N3CCCC3)c2)cc1	i	i	i	-5.9*	i	78%*	i	i	i
Cc1cc(N2CCCC2)ccc1/C=C1/C(=O)N(C)C(=S)N1C	i	i	i	i	i	.	.	.	.
COc1ccc(Cl)cc1NC(=O)CN(C)C(=O)Cc1ccsc1	i	i	i	-6.8*	i	i	i	i	i
COc1cc(C(=O)Oc2ccccc2)ccc1OCc1c(C)noc1C	i	i	i	-6*	i	i	i	i	i
O=C(COc1ccc(S(=O)(=O)N2CCCC2)cc1Cl)NCc1ccccn1	i	i	i	-6.2*	i	i	i	i	i
Nc1nc2c(s1)COc1ccccc1-2	i	i	i	i	i	.	.	.	.
COC(=O)[C@@H](NC(=O)c1ccc2c(c1)S(=O)(=O)c1ccccc1C2=O)C(C)C	i	i	i	-4.7*	i	i	i	i	i
Oc1c(Cl)cc(Cl)cc1/C=N/Nc1ncc(Br)cn1	i	i	i	i	i	.	.	.	.
CCCCOc1ccc(C(=O)NNC(=S)NC(=O)CC)cc1	i	i	i	i	i	.	.	.	.
SMILES	MrgX1 allo act	RGS4 pot	MrgX1 ag	MrgX1 antagonist	RGS4 block	MrgX1 ant reconf	HEK293 Ca flux	HEK293 Ca counter	HEK293 Ca cntr2
O=C(CN1C(=O)NC2(CCCC2)C1=O)OCCOc1ccc(Cl)cc1	i	i	i	i	i	.	.	.	.
CCOC(=O)N1CCc2c(sc3c2C(=O)NC(c2ccccc2)N3)C1 (stereo not given)	i	i	i	i	i	.	.	.	.
COc1ccccc1C(=O)N1CCN(CCc2ccccc2)CC1	i	i	i	-5.4*	i	i	i	i	i
CCCC1=C(C(=O)OCC)C(c2ccncc2)n2ncnc2N1 (stereo not given)	i	i	i	-6.1*	i	i	i	i	i
CCN(CC)S(=O)(=O)c1cccc(-c2nnc(SCC(N)=O)n2C)c1	i	i	i	-6.7*	i	84%*	i	i	i
C=CCOC(=O)C1=C(C)NC(SCC(N)=O)=C(C#N)C1c1ccc(C)cc1 (stereo not given)	i	i	i	i	i	.	.	.	.
O=C(NCCc1ccccc1)NC1CCCCC1	i	i	i	-4.8*	i	i	i	i	i
O=S(=O)(Cc1cc(NCc2ccccc2)nc(-c2ccccn2)n1)c1ccccc1	i	i	i	-5.7*	i	86%*	i	i	i
O=C(CS(=O)(=O)c1c[nH]c2ccccc12)NC1CCCCC1	i	i	i	-10*	i	i	i	i	i
COCCn1nnnc1C(c1ccc(OC)cc1)N1CCN(c2ccccc2F)CC1 (stereo not given)	i	i	i	-5.7*	i	i	i	i	i
CCOC(=O)c1ccc(NC(=O)CCNS(=O)(=O)c2cccs2)cc1	i	i	i	-5.4*	i	i	i	i	i
COc1cc(C(=O)NC(=S)Nc2nccs2)cc(OC)c1OC	i	i	i	i	i	.	.	.	.
c1cc2c3c(cccc3c1)NC1(CCCCCC1)N2	i	i	i	i	i	.	.	.	.
Nc1ccc(C(=O)N/N=C\c2ccc(OC(=O)c3ccccc3Cl)cc2)cc1	i	i	i	i	i	.	.	.	.

High-throughput results from PubChem.
